Data taken from article PMC4207547 (Journal of Medicinal Chemistry, 2014).

target: T1, CXCR2 (Homo sapiens, UniProt P25025); assay: CXCL1-stimulated Ca2+ flux in whole human neutrophils; assay type: cell-based; settings: CXCL1-stimulated Ca2+ flux, hPMNs
T1 sequence (P25025 1-360): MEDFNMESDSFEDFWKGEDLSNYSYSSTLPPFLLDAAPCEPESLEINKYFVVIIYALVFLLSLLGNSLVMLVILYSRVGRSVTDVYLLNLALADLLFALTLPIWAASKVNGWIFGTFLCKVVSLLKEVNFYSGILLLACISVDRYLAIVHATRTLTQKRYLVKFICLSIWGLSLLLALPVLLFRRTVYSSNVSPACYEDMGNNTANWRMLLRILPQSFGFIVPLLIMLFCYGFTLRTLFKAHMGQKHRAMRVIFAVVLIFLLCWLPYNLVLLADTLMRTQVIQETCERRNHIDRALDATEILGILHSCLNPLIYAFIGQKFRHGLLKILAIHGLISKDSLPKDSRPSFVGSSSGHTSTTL
How it was run: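 Human neutrophils were isolated from blood by dextran sedimentation, Histopaque 1077 gradient and hypotonic RBC lysis (>95% pure, >98% viable). Cells were loaded with FLIPR Calcium 3 dye in HEPES-buffered Ca/Mg-free HBSS with compound or 1% DMSO for 30 min at 37 °C, then resuspended in HEPES-HBSS with Ca2+/Mg2+ and challenged with CXCL1.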

Row | fold improvement in potency relative to 2-carboxylate 51 [fold] | fold reduction in activity relative to 7 | fold lower potency than 60 [fold] | Molecule
1 | 2 |  |  | COC(=O)c1ccccc1CSc1ccc(C(=O)Nc2ccc(F)cc2)cn1 [Compound 50, Methyl 2-((5-(4-Fluorophenylcarbamoyl)pyridin-2-ylthio)methyl)benzoate]
2 | ~10 |  |  | O=C(Nc1ccc(F)cc1)c1ccc(SCc2ccccc2-c2nn[nH]n2)nc1 [Compound 52, 6-(2-(2H-Tetrazol-5-yl)benzylthio)-N-(4-fluorophenyl)nicotinamide]
3 |  | approximately 7 fold |  | CC1(C)OB(c2ccccc2CSc2ccc(C(=O)Nc3ccc(F)cc3)cn2)OC1(C)C [Compound 53, N-(4-Fluorophenyl)-6-(2-(4,4,5,5-tetramethyl-1,3,2-dioxaborolan-2-yl)benzylthio)nicotinamide]
4 |  | 7 fold |  | O=C(Nc1ccc(OC(F)(F)F)cc1)c1ccc(SCc2ccccc2B(O)O)nc1 [Compound 54, 2-((5-(4-(Trifluoromethoxy)phenylcarbamoyl)pyridin-2-ylthio)methyl)phenylboronic acid]
5 |  | 14 fold |  | O=C(Nc1ccncc1)c1ccc(SCc2ccccc2B(O)O)nc1 [Compound 57, 2-((5-(Pyridin-4-ylcarbamoyl)pyridin-2-ylthio)methyl)phenylboronic acid]
6 |  | 3 fold |  | O=C(Nc1ccc(O)cc1)c1ccc(SCc2ccccc2B(O)O)nc1 [Compound 58, 2-((5-(4-Hydroxyphenylcarbamoyl)pyridin-2-ylthio)methyl)phenylboronic acid]
7 |  | 8 fold |  | O=C(Nc1ccc(F)cn1)c1ccc(SCc2ccccc2B(O)O)nc1 [Compound 59, 2-((5-(5-Fluoropyridin-2-ylcarbamoyl)pyridin-2-ylthio)methyl)phenylboronic acid]
8 |  |  | 11 | O=C(c1ccc(SCc2ccccc2B(O)O)nc1)N(Cc1ccncc1)c1ccc(F)cc1 [Compound 61, 2-((5-((4-Fluorophenyl)(pyridin-4-ylmethyl)carbamoyl)pyridin-2-ylthio)methyl)phenylboronic acid]

same assay, conditions: hPMNs; SAR discussion

Row | activity against CXCL1-stimulated Ca2+ flux, in words | Molecule
9 | abrogated all activity | O=C(O)c1ccc(NC(=O)c2ccc(SCc3ccccc3B(O)O)nc2)cc1 [Compound 55, 4-(6-(2-Boronobenzylthio)nicotinamido)benzoic acid]
10 | abrogated all activity | O=C(Nc1ccc(-c2nn[nH]n2)cc1)c1ccc(SCc2ccccc2B(O)O)nc1 [Compound 56, 2-((5-(4-(2H-Tetrazol-5-yl)phenylcarbamoyl)pyridin-2-ylthio)methyl)phenylboronic acid]
11 | completely devoid of activity | O=C(c1ccc(SCc2ccccc2B(O)O)nc1)N(CC1CCCCN1)c1ccc(F)cc1 (stereo not shown) [Compound 62, 2-((5-((4-Fluorophenyl)(piperidin-2-ylmethyl)carbamoyl)pyridin-2-ylthio)methyl)phenylboronic acid]
12 | A similar finding | O=C(O)CN(C(=O)c1ccc(SCc2ccccc2B(O)O)nc1)c1ccc(F)cc1 [Compound 63, 2-(6-(2-Boronobenzylthio)-N-(4-fluorophenyl)nicotinamido)acetic acid]

More lines, now with the values behind:

Row | Molecule | activity against CXCL1-stimulated Ca2+ flux, in words
13 | O=C(Nc1ccc(F)cc1)c1ccc(SC2CCOC2=O)nc1 (stereo not shown) [Compound 9, N-(4-Fluorophenyl)-6-(2-oxotetrahydrofuran-3-ylthio)nicotinamide] | loss of activity
14 | O=C(Nc1ccc(F)cc1)c1ccc(SCS(=O)(=O)c2ccccc2)nc1 [Compound 10, N-(4-Fluorophenyl)-6-(phenylsulfonylmethylthio)nicotinamide] | loss of activity
15 | O=C(Nc1ccc(F)cc1)c1ccc(SC[N+](=O)[O-])nc1 [Compound 11, N-(4-Fluorophenyl)-6-(nitromethylthio)nicotinamide] | loss of activity
16 | CCOP(=O)(CSc1ccc(C(=O)Nc2ccc(F)cc2)cn1)OCC [Compound 12, Diethyl (5-(4-fluorophenylcarbamoyl)pyridin-2-ylthio)methylphosphonate] | loss of activity
17 | O=C(Nc1ccc(F)cc1)c1ccc(Sc2ccccc2)nc1 [Compound 45, N-(4-Fluorophenyl)-6-(phenylthio)nicotinamide] | loss of activity
18 | COC(=O)c1ccc(CSc2ccc(C(=O)Nc3ccc(F)cc3)cn2)cc1 [Compound 46, Methyl 4-((5-(4-Fluorophenylcarbamoyl)pyridin-2-ylthio)methyl)benzoate] | inactive
19 | COC(=O)c1cccc(CSc2ccc(C(=O)Nc3ccc(F)cc3)cn2)c1 [Compound 48, Methyl 3-((5-(4-Fluorophenylcarbamoyl)pyridin-2-ylthio)methyl)benzoate] | inactive

same assay, conditions: inhibition of CXCL1-stimulated Ca2+ flux in whole hPMNs; mean ± standard error

Row | IC50 [µM] | Molecule
20 | > 5 | N-(4-Fluorophenyl)-6-(4-(5-methyl-1,2,4-oxadiazol-3-yl)benzylthio)nicotinamide [Compound 18]

same assay, conditions: read-out: inhibition of CXCL1-mediated intracellular Ca2+ release

Row | inhibition at 5 µM [%] | Molecule
21 | > 50 | O=C(Nc1ccc(F)cc1)c1ccc(SCC2CCCCO2)nc1 (stereo not shown) [Compound 13, N-(4-Fluorophenyl)-6-((tetrahydro-2H-pyran-2-yl)methylthio)nicotinamide]
22 | > 50 | O=C(Nc1ccc(F)cc1)c1ccc(SCc2ccncc2)nc1 [Compound 15, N-(4-Fluorophenyl)-6-(pyridin-4-ylmethylthio)nicotinamide]
23 | > 50 | O=C(Nc1ccc(F)cc1)c1ccc(SCC2CCOCC2)nc1 [Compound 17, N-(4-Fluorophenyl)-6-((tetrahydro-2H-pyran-4-yl)methylthio)nicotinamide]
24 | > 50 | O=C(Nc1ccc(F)cc1)c1ccc(SCC2CCCO2)nc1 (stereo not shown) [Compound 20, N-(4-Fluorophenyl)-6-((tetrahydrofuran-2-yl)methylthio)nicotinamide]
25 | > 50 | O=C(Nc1ccc(F)cc1)c1ccc(SCc2ccc([N+](=O)[O-])o2)nc1 [Compound 22, N-(4-Fluorophenyl)-6-((5-nitrofuran-2-yl)methylthio)nicotinamide]
26 | > 50 | O=C(Nc1ccc(F)cc1)c1ccc(SCc2ccccc2)nc1 [Compound 30, 6-(Benzylthio)-N-(4-fluorophenyl)nicotinamide]
27 | > 50 | O=C(Nc1ccc(F)cc1)c1ccc(SCc2ccc(Cl)c(Cl)c2)nc1 [Compound 43, 6-(3,4-Dichlorobenzylthio)-N-(4-fluorophenyl)nicotinamide]

system: CXCR1; assay: not given; settings: cited from earlier work

Row | Molecule | effect on CXCL8 binding to CXCR1, in words
28 | CC(C)Cc1ccc([C@@H](C)C(=O)NS(C)(=O)=O)cc1 [reparixin, Reparixin] | no effect
